Experiment [1] can be described thus: RPL19A-GFP modulators, yeast TOR pathway, confirmation, cell-based, S. cerevisiae, flow cytometry, cherry picks, mother/daughter gates (AID 2270;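 active = GFP response below 50% of the DMSO control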). The note with it: S. cerevisiae RPL19A-GFP strain, 3 h, at 10 µM, stronger effect = lower value, 100 = same GFP as DMSO wells. A general note: A flow cytometer gives signals particle by particle.
A short description of experiment [2]: LAP4-GFP expression modulators in yeast, confirmation, cell-based, cherry picks, flow cytometry, mother/daughter gates (AID 2271;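 active = GFP response above 150% of the DMSO control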;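 also: ratio of sample to DMSO plate mean so 100% equals DMSO level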). The note with it: S. cerevisiae LAP4-GFP strain, 3 h, at 10 µM, stronger effect = higher value, 100 means same as DMSO control. The essentials:
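System – GFP-fusion yeast strain · Amount – 0.2 OD600 cells · Buffer or medium – SC growth medium · Dosing – single test-compound dose, 10 µM final · Schedule – 3 h treatment at 30 °C with rotation · Detection – GFP by flow cytometry · Read-out – per-gate (all, mother, daughter) GFP response vs DMSO · Benchmarks – positive rapamycin (400 ng/mL), negative DMSO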

A short description of experiment [3]: modulators of MEP2-GFP levels in yeast, confirmation, S. cerevisiae, flow cytometry GFP, cherry picks (AID 2272;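 active = GFP response above 150% of the DMSO control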;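 also: ratio of well signal to plate DMSO mean so 100% equals DMSO level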). The conditions noted are these: S. cerevisiae MEP2-GFP strain, 3 h, at 10 µM, stronger effect = higher value.
Experiment [4] is described as follows: AGP1-GFP expression modulators, hit retest, confirmation, cell-based, flow cytometry, S. cerevisiae, cherry picks (AID 2273).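 Also: median GFP channel fluorescence over the whole cell population gate.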 The conditions noted are these: S. cerevisiae AGP1-GFP strain, 3 h, at 10 µM.
Experiment [5] can be described thus: modulators of CIT2-GFP expression in yeast, confirmation, S. cerevisiae, GFP fusion, cherry picks, mother/daughter gates (AID 2274). The conditions noted are these: S. cerevisiae CIT2-GFP strain, flow cytometry, 3 h, at 10 µM, stronger effect = higher value.
Where [6] appears, read: measured here: daughter cell gate.
The mark [7] stands for this setting: measured here: mother cell gate.
The mark [8] stands for this setting: measured here: daughter cell gate response.
The mark [9] stands for this setting: measured here: mother cell gate response.

Calls of active or inactive are those of the source.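 The calls were made as follows, unless noted: active = GFP response above 150% of the DMSO level; inconclusive = fewer than 70 events counted for a yeast strain; inactive = the rest.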

`CCOCCCNC(=O)/C(C#N)=C/c1ccc([N+](=O)[O-])o1`: the GFP response vs DMSO in experiment [1] is 118% (inactive); in experiment [1] (setting [6]), 91.2%; in experiment [1] (setting [7]), 87.9%; in experiment [3] it was 285% (active). Further, the GFP response relative to DMSO is 212% (active) in experiment [2], 132% in experiment [2] (setting [8]) and 129% in experiment [2] (setting [9]). Besides, the GFP response, % of DMSO is 122% (inactive) in experiment [4], 182% (active) in experiment [5], 114% in experiment [5] (setting [6]) and 110% in experiment [5] (setting [7]).

As to `O=c1oc(/C=C/c2ccc([N+](=O)[O-])s2)nc2ccccc12`, the GFP response vs DMSO in experiment [1] was 112% (inactive); in experiment [1] (setting [6]) it was 113%; in experiment [1] (setting [7]), 108%; in experiment [3], 267% (active). The GFP response relative to DMSO in experiment [2] is 184% (active); in experiment [2] (setting [8]), 180%; in experiment [2] (setting [9]), 189%. Besides, the GFP response, % of DMSO in experiment [4] is 107% (inactive); in experiment [5], 183% (active); in experiment [5] (setting [6]), 180%; in experiment [5] (setting [7]), 181%.

For the molecule `CCOC(=O)Cc1csc(NC(=O)c2sc3nc4cc(C)ccc4cc3c2N)n1`, the GFP response vs DMSO in experiment [1] is 98.6% (inactive); in experiment [1] (setting [6]) it was 100%; in experiment [1] (setting [7]), 89.8%; in experiment [3], 114% (inactive). The GFP response relative to DMSO is 104% (inactive) in experiment [2], 92% in experiment [2] (setting [8]) and 111% in experiment [2] (setting [9]). Also, the GFP response, % of DMSO is 104% (inactive) in experiment [4], 105% (inactive) in experiment [5], 102% in experiment [5] (setting [6]) and 104% in experiment [5] (setting [7]).

With `CCN(CC)c1ccc2cc(-c3nc4ccccc4[nH]3)c(=O)oc2c1`, the GFP response vs DMSO is 108% (inactive) in experiment [1], 106% in experiment [1] (setting [6]), 111% in experiment [1] (setting [7]) and 185% (active) in experiment [3]. Besides, the GFP response relative to DMSO in experiment [2] is 107% (inactive); in experiment [2] (setting [8]) it was 99.3%; in experiment [2] (setting [9]) it was 113%. Also, the GFP response, % of DMSO in experiment [4] is 108% (inactive); in experiment [5], 135% (inactive); in experiment [5] (setting [6]), 132%; in experiment [5] (setting [7]), 136%.

With `COC(=O)c1ccc(/C=N/NC(=O)c2cccc(F)c2)cc1`, the GFP response vs DMSO in experiment [1] is 99.9% (inactive); in experiment [1] (setting [6]), 99.3%; in experiment [1] (setting [7]), 98.6%; in experiment [3], 104% (inactive). Further, the GFP response relative to DMSO was 103% (inactive) in experiment [2], 102% in experiment [2] (setting [8]) and 101% in experiment [2] (setting [9]). The GFP response, % of DMSO in experiment [4] is 99.3% (inactive); in experiment [5] it was 99.3% (inactive); in experiment [5] (setting [6]), 100%; in experiment [5] (setting [7]), 99.1%.

`O=C(O/N=C(\c1ccccc1)c1ccncc1)c1ccccc1Cl`: the GFP response vs DMSO in experiment [1] was 77% (inactive); in experiment [1] (setting [6]) it was 74.3%; in experiment [1] (setting [7]) it was 79.7%; in experiment [3], 91% (inactive). Also, the GFP response relative to DMSO is 119% (inactive) in experiment [2], 118% in experiment [2] (setting [8]) and 123% in experiment [2] (setting [9]). Further, the GFP response, % of DMSO was 91.8% (inactive) in experiment [4], 68.1% (inactive) in experiment [5], 69.2% in experiment [5] (setting [6]) and 69.2% in experiment [5] (setting [7]).

For the molecule `CCOC(=O)C1=C(C)N=C2SC(C(=O)OC)=CC(=O)N2C1c1ccc(F)cc1` (stereo not drawn), the GFP response vs DMSO in experiment [1] is 103% (inactive); in experiment [1] (setting [6]), 101%; in experiment [1] (setting [7]), 100%; in experiment [3], 91.3% (inactive). For the same molecule, the values for the GFP response relative to DMSO in experiment [2], in experiment [2] (setting [8]) and in experiment [2] (setting [9]) were 119% (inactive), 110% and 124%, respectively. Also, the GFP response, % of DMSO was 90.2% (inactive) in experiment [4], 96.5% (inactive) in experiment [5], 94.8% in experiment [5] (setting [6]) and 94.4% in experiment [5] (setting [7]).

For the molecule `Cc1ccc2c(c1)/C(=C/c1ccc(F)cc1)C(=O)N2`, the GFP response vs DMSO was 94.5% (inactive) in experiment [1], 92.2% in experiment [1] (setting [6]), 92.7% in experiment [1] (setting [7]) and 108% (inactive) in experiment [3]. Besides, the values for the GFP response relative to DMSO in experiment [2], in experiment [2] (setting [8]) and in experiment [2] (setting [9]) were 124% (inactive), 110% and 123%, respectively. Moreover, the GFP response, % of DMSO in experiment [4] is 98.4% (inactive); in experiment [5], 95.8% (inactive); in experiment [5] (setting [6]) it was 97.6%; in experiment [5] (setting [7]), 94.9%.

In the case of `CN(C)S(=O)(=O)c1cc(NC(=O)CN2CCOCC2)ccc1Cl`, the GFP response vs DMSO in experiment [1] was 97.6% (inactive); in experiment [1] (setting [6]), 97.3%; in experiment [1] (setting [7]), 97.7%; in experiment [3] it was 97.2% (inactive). Also, the GFP response relative to DMSO in experiment [2] is 95.3% (inactive); in experiment [2] (setting [8]), 99%; in experiment [2] (setting [9]), 96.4%. Besides, the GFP response, % of DMSO in experiment [4] was 97.3% (inactive); in experiment [5], 100% (inactive); in experiment [5] (setting [6]) it was 99.3%; in experiment [5] (setting [7]), 102%.

Regarding `CCOC(=O)c1ccc(NC(=O)CCc2nc(-c3cccc(C)c3)no2)cc1`, the GFP response vs DMSO in experiment [1] is 97.8% (inactive); in experiment [1] (setting [6]), 98.5%; in experiment [1] (setting [7]), 98.8%; in experiment [3] it was 106% (inactive). Besides, the GFP response relative to DMSO is 102% (inactive) in experiment [2], 101% in experiment [2] (setting [8]) and 101% in experiment [2] (setting [9]). Moreover, the GFP response, % of DMSO is 95.8% (inactive) in experiment [4], 102% (inactive) in experiment [5], 102% in experiment [5] (setting [6]) and 99.1% in experiment [5] (setting [7]).

Take `N/C(Cc1ccc(Cl)cc1Cl)=N\OC(=O)c1ccccc1`: the GFP response vs DMSO is 99.2% (inactive) in experiment [1], 86.3% in experiment [1] (setting [6]), 89.4% in experiment [1] (setting [7]) and 125% (inactive) in experiment [3]. The GFP response relative to DMSO in experiment [2] was 222% (active); in experiment [2] (setting [8]), 145%; in experiment [2] (setting [9]) it was 213%. The GFP response, % of DMSO in experiment [4] was 105% (inactive); in experiment [5], 181% (active); in experiment [5] (setting [6]) it was 117%; in experiment [5] (setting [7]), 157%.

Turning to `O=C(O)c1ccc(/C=N/NC(=O)c2ccc(Br)cc2)cc1`, the GFP response vs DMSO in experiment [1] was 102% (inactive); in experiment [1] (setting [6]), 100%; in experiment [1] (setting [7]), 102%; in experiment [3], 101% (inactive). Further, the values for the GFP response relative to DMSO in experiment [2], in experiment [2] (setting [8]) and in experiment [2] (setting [9]) were 98.2% (inactive), 95.9% and 98.4%, respectively. Further, the GFP response, % of DMSO in experiment [4] was 99.8% (inactive); in experiment [5], 94.4% (inactive); in experiment [5] (setting [6]), 93.8%; in experiment [5] (setting [7]), 94.4%.

Regarding `COc1ccc(-c2noc(CCCC(=O)NCCc3ccccc3)n2)cc1OC`, the GFP response vs DMSO in experiment [1] is 99.3% (inactive); in experiment [1] (setting [6]), 97.3%; in experiment [1] (setting [7]), 97.3%; in experiment [3] it was 103% (inactive). Further, the values for the GFP response relative to DMSO in experiment [2], in experiment [2] (setting [8]) and in experiment [2] (setting [9]) were 100% (inactive), 101% and 101%, respectively. Moreover, the GFP response, % of DMSO in experiment [4] is 100% (inactive); in experiment [5] it was 101% (inactive); in experiment [5] (setting [6]), 101%; in experiment [5] (setting [7]), 100%.

The values are drawn from PubChem BioAssay.
